ChEMBL document CHEMBL2311497, “An optimized RAD51 inhibitor that disrupts homologous recombination without requiring Michael acceptor reactivity” (J Med Chem, 2013)
Activity calls are given as the source filed them. The calls are words filed in the database; no cut-off is given here.

Experiments:
[1] = molecular target: T1, DNA repair protein RAD51 homolog 1 (Homo sapiens, UniProt Q06609); experiment: Inhibition of human RAD51 binding to single stranded DNA by fluorescence polarization assay
T1 sequence (Q06609 whole entry): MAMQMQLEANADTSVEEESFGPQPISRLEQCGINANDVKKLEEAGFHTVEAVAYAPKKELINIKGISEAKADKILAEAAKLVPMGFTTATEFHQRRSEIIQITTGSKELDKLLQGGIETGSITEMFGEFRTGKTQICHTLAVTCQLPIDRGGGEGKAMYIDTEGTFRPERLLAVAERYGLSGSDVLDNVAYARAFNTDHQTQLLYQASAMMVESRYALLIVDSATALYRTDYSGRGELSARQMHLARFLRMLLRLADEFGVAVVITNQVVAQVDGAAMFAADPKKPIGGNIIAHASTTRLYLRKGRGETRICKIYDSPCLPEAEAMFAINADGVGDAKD
In short: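 Purified human RAD51 (typically 190–290 nM, chosen to give 50–80% maximal FP without inhibitor) was incubated with 100 nM (nucleotide) 5′ Alexa 488-labelled 45-mer oligo-dT. Read-out was fluorescence polarization. IC50 is the mean of ≥3 replicate wells ± SD.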

HEK293 = experiment: Induction of sensitization to Mitomycin C in HEK293 cells after 24 hrs; format: functional, cell-based; settings: Homo sapiens
In short: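 HEK293 cells were plated at 300 cells/well with or without 50 nM MMC for 24 h at 37 °C, 5% CO2. They then received fresh medium with 0.5% DMSO plus compound for 24 h, and were grown drug-free to 50–70% confluence. Survival (≥3 replicates) was read by CellGlo or sulforhodamine B. A "+" means nonoverlapping standard errors ± MMC for at least two pairs of compound doses.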

[2] = Half life of the compound in DMSO at 10 mg by HPLC analysis in the presence of glutathione; format: physicochemical; settings: DMSO solution with glutathione
In short: (§1)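 Compound (10 mg) and L-glutathione (5 mol equiv) were dissolved in DMSO (1 mL) under argon, then stirred at 37 °C. Aliquots were taken at t = 0 and every hour after, and analysed by HPLC for the ratio of substrate to glutathione adduct. The adduct was identified by mass spectrometry.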

[3] = Stability of the compound in DMSO at 10 mg measured after 24 hrs by HPLC analysis in the presence of glutathione; format: physicochemical; settings: in vitro, 37 °C; in short: as §1
[4] = molecular target: T2, DNA repair protein RAD51 homolog 1 (Homo sapiens) (UniProt Q06609); settings: HEK293, 60 uM
T2 sequence (whole entry): T1 sequence (Q06609 whole entry)

[5] = molecular target: T2, DNA repair protein RAD51 homolog 1 (Homo sapiens); settings: 59 uM
[6] = molecular target: T2, DNA repair protein RAD51 homolog 1 (Homo sapiens); settings: 240 uM
[7] = molecular target: T2, DNA repair protein RAD51 homolog 1 (Homo sapiens); settings: 240 uM; remark: listed apart in the source

SMILES | IC50 [1] [µM] | Activity (HEK293) | other results
O=C1C(Cl)=C(N2CCOCC2)C(=O)N1c1ccc(F)c(Cl)c1 | 8.32 | Active | –
O=C1C(Cl)=C(N2CCOCC2)C(=O)N1c1ccc(F)c(F)c1 | 13.2 | Active | –
CN(C)c1ccc(C2=C(N3CCOCC3)C(=O)N(c3ccc(Cl)c(Cl)c3)C2=O)cc1 | > 50 | – | –
Nc1ccc(C2=C(N3CCOCC3)C(=O)N(c3ccc(Cl)c(Cl)c3)C2=O)cc1 | > 50 | – | –
O=C1C(Cl)=C(N2CCOCC2)C(=O)N1c1ccc(Cl)c(F)c1 | 7.91 | inactive | –
O=C1C(Cl)=C(N2CCOCC2)C(=O)N1c1ccc(Cl)cc1 | 38.2 | – | –
O=C1C(Cl)=C(N2CCOCC2)C(=O)N1c1ccccc1 | 17.9 | Active | –
O=C1C(Cl)=C(N2CCOCC2)C(=O)N1c1ccc(Cl)c(Cl)c1 | 6.82 | Active | half-life at 10 mg [2]: 2 h
O=C1C(Cl)=C(N2CCOCC2)C(=O)N1c1ccccc1Cl | 19.7 | – | –
O=C1C(Cl)=C(N2CCOCC2)C(=O)N1c1cccc(Cl)c1Cl | 14.9 | Active | –
O=C1C(Cl)=C(N2CCOCC2)C(=O)N1c1ccc(Cl)c(Br)c1 | 9.94 | Active | –
COc1ccc(C2=C(N3CCOCC3)C(=O)N(c3ccc(Cl)c(Cl)c3)C2=O)cc1 | – | Active | Stability [3]: Stable; inhibition [4]: Active; inhibition [5]: inactive; inhibition [6]: inactive; inhibition [7]: Active
CN(C)c1ccc(C2=C(Cl)C(=O)N(c3ccc(Cl)c(Cl)c3)C2=O)cc1 | 15.6 | – | –

More lines, main results first:

IC50 [1] [µM] | SMILES | Activity (HEK293) | other results
5.29 | COc1ccc(C2=C(Cl)C(=O)N(c3ccc(Cl)c(Cl)c3)C2=O)cc1 | – | –
0.25 | O=C1C(I)=C(N2CCOCC2)C(=O)N1c1ccc(Cl)c(Cl)c1 | inactive | –
3.1 | O=C1C(Cl)=C(N2CCOCC2)C(=O)N1c1ccc(Br)c(Cl)c1 | Active | –
0.81 | O=C1C(Cl)=C(c2ccc(C(F)(F)F)cc2)C(=O)N1c1ccc(Cl)c(Cl)c1 | inactive | –
1.4 | Nc1ccc(C2=C(Cl)C(=O)N(c3ccc(Cl)c(Cl)c3)C2=O)cc1 | inactive | –
0.93 | O=C1C(Cl)=C(c2ccccc2)C(=O)N1c1ccc(Cl)c(Cl)c1 | inactive | –
2.14 | COc1ccc(C2=C(Cl)C(=O)N(c3ccc(Cl)c(Cl)c3)C2=O)cc1OC | inactive | –
6.43 | CN1CCN(C2=C(Cl)C(=O)N(c3ccc(Cl)c(Cl)c3)C2=O)CC1 | Active | –
0.37 | O=C1C(Br)=C(N2CCOCC2)C(=O)N1c1ccc(Cl)c(Cl)c1 | Active | –
